The results in this text go back to ChEMBL document CHEMBL6177937, “Design, synthesis, and biological evaluation of novel thiazole derivatives as PI3K/mTOR dual inhibitors” (RSC Med Chem, 2024).

In general, IC50 refers to the concentration that inhibits the measured activity by half.

In data set [1] the test system is Panel NCI-60 (60 carcinoma cell lines). As to the kind of experiment: Antiproliferative activity against human NCI-60 cells assessed as growth inhibition at 10 uM measured after 48 hrs by SRB assay relative to control. It is filed as functional. To be noted: read-out: GI. The method in brief: (§1)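 NCI screen: cells seeded at […] per well and preincubated 24 h (37°C, 5% CO2). Compound stocks in DMSO, tested at a single 10 μM. Exposure 48 h. Adherent cells fixed with cold TCA (10% final), suspension cells with 16% TCA. SRB stain read at 515 nm. Percent growth inhibition reported against time-zero and untreated controls.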
(The SRB assay estimates cell density from bound dye.)

Another data set relates to ACHN. As to the kind of experiment: Growth inhibition of human ACHN cells at 10 uM measured after 48 hrs by SRB assay relative to control. It is filed as functional. Particulars: read-out: GI. The method in brief: as §1
The test system of the next data set is RXF 393. As to the kind of experiment: Growth inhibition of human RXF 393 cells at 10 uM measured after 48 hrs by SRB assay relative to control. Particulars: read-out: GI. It is filed as functional. A digest of the protocol: (§2)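 Single-dose NCI screen at 10 μM: 48 h exposure at 37°C, 5% CO2; adherent cells fixed in cold TCA (final 10%), suspension cells in TCA (final 16%); SRB stain solubilized in 10 mM Trizma base, absorbance 515 nm; percent growth inhibition calculated relative to untreated control and time-zero plates.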

Data set [2] can be described thus: Cytotoxicity against human PCS-800-017 cells assessed as reduction in cell viability measured after 24 hrs by MTT assay. It is filed as toxicity, cell-based. The method in brief:
(§3)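 MTT viability with 24 h incubation in 96-well plates. Five semi-log concentrations from 0.01 to 100 μM. Formazan absorbance read at 570 nm, with 690 nm background subtracted. Run in triplicate. IC50 obtained by sigmoidal dose-response fitting. Cells are leukemia HL-60(TB) and normal lymphocytes (PCS-800-017).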
(Tetrazolium dyes change colour on reduction, which living cells bring about.)

For a further data set, the system named is HL-60. As to the kind of experiment: Cytotoxicity against human HL-60 cells assessed as reduction in cell viability measured after 24 hrs by MTT assay. It is filed as functional, cell-based. To be noted: HL-60, 24 h. A digest of the protocol: as §3
For the next data set, the system named is SW-620. As to the kind of experiment: Growth inhibition of human SW620 cells at 10 uM measured after 48 hrs by SRB assay relative to control. It is filed as functional. To be noted: read-out: GI. A digest of the protocol: as §2
Another data set deals with A549. As to the kind of experiment: Growth inhibition of human A549 cells at 10 uM measured after 48 hrs by SRB assay relative to control. It is filed as functional. Particulars: A549, read-out: GI. The method in brief:
as §1

In a further data set the test system is HCT-116. As to the kind of experiment: Growth inhibition of human HCT-116 cells at 10 uM measured after 48 hrs by SRB assay relative to control. It is filed as functional. To be noted: read-out: GI. The method in brief:
as §1

The subject of another data set is NCI-H460. As to the kind of experiment: Growth inhibition of human NCI-H460 cells at 10 uM measured after 48 hrs by SRB assay relative to control. It is filed as functional. Particulars: NCI-H460, read-out: GI. The method in brief: as §1
Another data set deals with HT-29. As to the kind of experiment: Growth inhibition of human HT-29 cells at 10 uM measured after 48 hrs by SRB assay relative to control. It is filed as functional. To be noted: HT-29, read-out: GI. The method in brief: as §1
The subject of the next data set is OVCAR-3. As to the kind of experiment: Growth inhibition of human OVCAR-3 cells at 10 uM measured after 48 hrs by SRB assay relative to control. It is filed as functional. To be noted: OVCAR-3, read-out: GI. A digest of the protocol: as §1
In another data set the test system is NCI-H322M. As to the kind of experiment: Growth inhibition of human NCI-H322M cells at 10 uM measured after 48 hrs by SRB assay relative to control. Particulars: read-out: GI. It is filed as functional. The method in brief:
as §1

Another data set concerns RPMI-8226. As to the kind of experiment: Growth inhibition of human RPMI-8226 cells at 10 uM measured after 48 hrs by SRB assay relative to control. It is filed as functional. Particulars: RPMI-8226, read-out: GI. A digest of the protocol: as §2
The next data set relates to MCF7. As to the kind of experiment: Growth inhibition of human MCF7 cells at 10 uM measured after 48 hrs by SRB assay relative to control. To be noted: read-out: GI. It is filed as functional. A digest of the protocol: as §1
Another data set relates to KM12. As to the kind of experiment: Growth inhibition of human KM12 cells at 10 uM measured after 48 hrs by SRB assay relative to control. To be noted: KM12, read-out: GI. It is filed as functional. A digest of the protocol:
as §1

A further data set concerns UO-31. As to the kind of experiment: Growth inhibition of human UO-31 cells at 10 uM measured after 48 hrs by SRB assay relative to control. It is filed as functional. Particulars: read-out: GI. A digest of the protocol:
as §2

As to `COc1cc(/C=N/Nc2nc(-c3cccc([N+](=O)[O-])c3)cs2)ccc1OCc1ccccc1`, in [1], the inhibition of growth at 10 µM turned out to be 28.8%.
As for `Cc1c(/C=N/Nc2nc(-c3cccc([N+](=O)[O-])c3)cs2)c(=O)n(-c2ccccc2)n1C`, in [1], the inhibition of growth at 10 µM was 16.2%.
Take `C(=N\Nc1nc(-c2ccccc2)cs1)/c1ccc(OCc2ccccc2)cc1`: the figures for the inhibition of growth at 10 µM (with ACHN; in [1]) were 79.8% and 13.1%, respectively.
On to `O=[N+]([O-])c1cccc(-c2csc(N/N=C/c3ccc(OCc4ccccc4)cc3)n2)c1`, for which, in data set [1], the inhibition of growth at 10 µM amounted to 18.5%.
The same measure, in the same setting: next, `COc1cc(/C=N/Nc2nc(-c3ccccc3)cs2)ccc1OCc1ccccc1`: 19.1%.
In the case of `CCOc1cc(/C=N/Nc2nc(-c3cccc([N+](=O)[O-])c3)cs2)ccc1OCc1ccccc1`, the inhibition of growth at 10 µM in the data set with RXF 393 was 79.2%; in data set [1], 23.9%.
`COc1cccc2c1C(=O)c1c(O)c3c(c(O)c1C2=O)C[C@@](O)(C(=O)CO)C[C@@H]3O[C@H]1C[C@H](N)[C@H](O)[C@H](C)O1` [DOXORUBICIN]: the IC50 at 24 h in data set [2] amounted to 12.5 µM. The IC50 with HL-60 came out at 450 nM.
On to `CCOc1cc(/C=N/Nc2nc(-c3ccc(Cl)cc3)cs2)ccc1OCc1ccccc1`, for which the inhibition of growth at 10 µM in the data set with SW-620 is 76.2%; in the data set with A549, 87.4%; in the data set on HCT-116, 87.5%; in data set [1], 37.1%; in the data set on NCI-H460, 88.8%.
For `CCOc1cc(/C=N/Nc2nc(-c3ccc(Br)cc3)cs2)ccc1OCc1ccccc1`, the inhibition of growth at 10 µM in the data set on SW-620 was determined as 76.1%; in the data set on A549, 76.4%; in the data set with HT-29 it was 73.9%; with HCT-116 it was 70.9%; in data set [1], 31.8%; in the data set with NCI-H460, 78.6%.
`Cc1c(/C=N/Nc2nc(-c3ccc(Br)cc3)cs2)c(=O)n(-c2ccccc2)n1C`: the inhibition of growth at 10 µM in data set [1] is 9.82%.
Still for that read-out and setting: next, `O=[N+]([O-])c1cccc(-c2csc(N/N=C/c3ccc4c(c3)OCO4)n2)c1`: 18.2%.
With `CCOc1cc(/C=N/Nc2nc(-c3ccccc3)cs2)ccc1O`, the inhibition of growth at 10 µM in data set [1] is 36.9%.
Consider `O=[N+]([O-])c1cccc(-c2csc(N/N=C/c3ccc(Cl)c([N+](=O)[O-])c3)n2)c1`, for which, in data set [1], the inhibition of growth at 10 µM was 36%.
As to `O=[N+]([O-])c1cc(/C=N/Nc2nc(-c3ccccc3)cs2)ccc1Cl`, the inhibition of growth at 10 µM stood at 96.2% with OVCAR-3; 21.5% in data set [1]; 83.1% with NCI-H322M; 85.1% in the data set on RPMI-8226; 89.9% in the data set with MCF7; 86.6% in the data set with KM12.
For `CCOc1cc(/C=N/Nc2nc(-c3ccccc3)cs2)ccc1OCc1ccccc1`, the results for the inhibition of growth at 10 µM (in the data set with UO-31; in data set [1]) were 48.1% and 14.5%, respectively.
In the case of `COc1cc(/C=N/Nc2nc(-c3ccc(Cl)cc3)cs2)ccc1OCc1ccccc1`, the inhibition of growth at 10 µM in data set [1] worked out at 16.5%; in the data set on MCF7, 45%.
